ChEMBL document CHEMBL1121789, “Some analogues of luteinizing hormone-releasing hormone with substituents in position 10” (1981)
Square brackets hold non-standard residues; d marks the D form. Peptide text beside a SMILES is read from it. * marks the point of attachment. pGlu = O=C1CC[C@@H](C(=O)O)N1; X1 = O=C(NN*)C(F)(F)F; X5 = N/C(S)=N\N*; X2 = CC(=O)NN*; X3 = CN(N)*; X4 = O=CNN*

Assays:
[1] = species on record: Rattus norvegicus; test: In vitro FSH-release potency of compound was measured in rat hemipituitaries by taking LH-RH as standard; assay type: functional
Summary of the method: (§1)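 Rat hemipituitaries incubated in vitro with each analogue, usually at two dose levels in a 2 × 2 (four-point) design against an LH-RH standard. Media sampled 6 h later and assayed for LH and FSH by radioimmunoassay. Potency expressed relative to the standard, with 95% confidence limits.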

[2] = species on record: Rattus norvegicus; test: In vitro LH-release potency of compound was measured in rat hemipituitaries by taking LH-RH as standard; assay type: functional; summary of the method: as §1

Structure (SMILES) | Potency [1] | Potency [2]
CC(C)C[C@H](NC(=O)CNC(=O)[C@H](Cc1ccc(O)cc1)NC(=O)[C@H](CO)NC(=O)[C@H](Cc1c[nH]c2ccccc12)NC(=O)[C@H](Cc1cnc[nH]1)NC(=O)[C@@H]1CCC(=O)N1)C(=O)N[C@@H](CCCNC(=N)N)C(=O)N1CCC[C@H]1C(=O)NCC(N)=O [GONADORELIN] | 100 | 100
CC(C)C[C@H](NC(=O)CNC(=O)[C@H](Cc1ccc(O)cc1)NC(=O)[C@H](CO)NC(=O)[C@H](Cc1c[nH]c2ccccc12)NC(=O)[C@H](Cc1c[nH]cn1)NC(=O)[C@@H]1CCC(=O)N1)C(=O)N[C@@H](CCCN=C(N)N)C(=O)N1CCC[C@H]1C(=O)N(C)N ([pGlu]HWSYGLRP-X3) | 11 | 17
CC(C)C[C@H](NC(=O)CNC(=O)[C@H](Cc1ccc(O)cc1)NC(=O)[C@H](CO)NC(=O)[C@H](Cc1c[nH]c2ccccc12)NC(=O)[C@H](Cc1c[nH]cn1)NC(=O)[C@@H]1CCC(=O)N1)C(=O)N[C@@H](CCCN=C(N)N)C(=O)N1CCC[C@H]1C(=O)NNC(=O)C(F)(F)F ([pGlu]HWSYGLRP-X1) | 0.9 | 1
CC(=O)NNC(=O)[C@@H]1CCCN1C(=O)[C@H](CCCN=C(N)N)NC(=O)[C@H](CC(C)C)NC(=O)CNC(=O)[C@H](Cc1ccc(O)cc1)NC(=O)[C@H](CO)NC(=O)[C@H](Cc1c[nH]c2ccccc12)NC(=O)[C@H](Cc1c[nH]cn1)NC(=O)[C@@H]1CCC(=O)N1 ([pGlu]HWSYGLRP-X2) | 0.6 | 1.2
CC(C)C[C@H](NC(=O)CNC(=O)[C@H](Cc1ccc(O)cc1)NC(=O)[C@H](CO)NC(=O)[C@H](Cc1c[nH]c2ccccc12)NC(=O)[C@H](Cc1c[nH]cn1)NC(=O)[C@@H]1CCC(=O)N1)C(=O)N[C@@H](CCCN=C(N)N)C(=O)N1CCC[C@H]1C(=O)N/N=C(\N)S ([pGlu]HWSYGLRP-X5) | 4.6 | 6.5
CC(C)C[C@H](NC(=O)CNC(=O)[C@H](Cc1ccc(O)cc1)NC(=O)[C@H](CO)NC(=O)[C@H](Cc1c[nH]c2ccccc12)NC(=O)[C@H](Cc1c[nH]cn1)NC(=O)[C@@H]1CCC(=O)N1)C(=O)N[C@@H](CCCN=C(N)N)C(=O)N1CCC[C@H]1C(=O)NNC=O ([pGlu]HWSYGLRP-X4) | 10 | 15.3
